Measured values: ChEMBL document CHEMBL2062438, “Probing the structural requirements for vitamin D3 inhibition of the hedgehog signaling pathway” (Bioorg Med Chem Lett, 2012)

Columns and labels:
HT-29 [1] = assay: Growth inhibition of human HT-29 cells overexpressing VDR gene after 72 hrs by MTS assay; type: functional; conditions: HT-29, 72 h
In short: (§1)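 Cells seeded at 3000/well, incubated overnight at 37 °C in 5% CO2, then treated in triplicate at varying concentrations in 1% DMSO final for 72 h. Viable cells read by MTS. GI50 given as mean ± SEM of at least two separate experiments.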

Vitamin D3 receptor [2] = target: T1, Vitamin D3 receptor (Homo sapiens, UniProt P11473); assay: Binding affinity to full length human VDR expressed in mouse C3H10T1/2 cells assessed as upregulation of CYP24A1 mRNA expression at 5 uM after 24 hrs by RT-PCR analysis relative to control; type: ADME, cell-based; conditions: c3h 10t1/2, 24 h
T1 sequence (P11473 whole entry): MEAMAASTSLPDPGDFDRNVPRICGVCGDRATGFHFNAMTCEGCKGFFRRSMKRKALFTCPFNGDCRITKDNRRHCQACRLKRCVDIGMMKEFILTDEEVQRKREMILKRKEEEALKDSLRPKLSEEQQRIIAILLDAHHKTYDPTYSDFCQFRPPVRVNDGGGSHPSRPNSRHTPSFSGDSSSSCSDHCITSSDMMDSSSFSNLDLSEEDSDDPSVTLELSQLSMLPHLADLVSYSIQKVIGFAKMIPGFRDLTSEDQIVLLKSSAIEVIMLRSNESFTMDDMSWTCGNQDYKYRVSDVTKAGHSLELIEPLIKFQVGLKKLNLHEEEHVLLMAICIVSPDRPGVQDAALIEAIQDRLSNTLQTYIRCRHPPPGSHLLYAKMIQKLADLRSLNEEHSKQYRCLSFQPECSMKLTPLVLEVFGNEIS
In short: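 Mouse C3H10T1/2 cells treated with analogue at 5 µM for 24 h. Cyp24A1 mRNA was measured and expressed relative to DMSO control, which was set to 1.0.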

[3] = target: Protein smoothened (Homo sapiens) (UniProt Q99835); assay: Inhibition of SMO expressed in mouse C3H10T1/2 cells assessed as down-regulation of Gli1 mRNA expression at 5 uM after 24 hrs by RT-PCR analysis relative to oxysterol; type: cell-based; set-up: scale not given: the % may be the effect or the level left; conditions: C3H 10T1/2
In short: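 Hh-dependent C3H10T1/2 cells, with the pathway activated by oxysterol, co-treated with analogue at 5 µM for 24 h. Endogenous Gli1 mRNA is reported as % of the oxysterol control, set at 100%.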

HT-29 [4] = assay: Down-regulation of Gli1 mRNA expression in human HT-29 cells at 10 uM after 24 hrs by RT-PCR analysis relative to DMSO-treated control; type: functional
HT-29 [5] = assay: Upregulation of CYP24A1 mRNA expression in human HT-29 cells at 10 uM after 24 hrs by RT-PCR analysis relative to DMSO-treated control; type: functional
[6] = Growth inhibition of human U87MG cells after 72 hrs by MTS assay; type: functional, U-87MG ATCC; conditions: U-87 MG; in short: as §1
[7] = Down-regulation of Gli1 mRNA expression in human U87MG cells at 10 uM after 24 hrs by RT-PCR analysis relative to DMSO-treated control; type: functional, cell-based; conditions: U-87MG ATCC
[8] = Upregulation of CYP24A1 mRNA expression in human U87MG cells at 10 uM after 24 hrs by RT-PCR analysis relative to DMSO-treated control; type: functional, cell-based; conditions: U-87MG ATCC
Vitamin D3 receptor [9] = target: T1, Vitamin D3 receptor; assay: Binding affinity to full length human VDR by fluorescence polarization-based competitive assay; type: ADME
In short: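 Competitive fluorescence polarization binding using full-length human VDR and a tight-binding fluorescent VDR ligand; analogues tested at 50 and 100 µM.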

U-87 MG = assay: Ratio of CYP24A1 mRNA upregulation in human […] cells to upregulation of CYP24A1 mRNA in human U87MG cells; type: functional, U-87MG ATCC

Protein smoothened (Homo sapiens), sequence (Q99835 whole entry): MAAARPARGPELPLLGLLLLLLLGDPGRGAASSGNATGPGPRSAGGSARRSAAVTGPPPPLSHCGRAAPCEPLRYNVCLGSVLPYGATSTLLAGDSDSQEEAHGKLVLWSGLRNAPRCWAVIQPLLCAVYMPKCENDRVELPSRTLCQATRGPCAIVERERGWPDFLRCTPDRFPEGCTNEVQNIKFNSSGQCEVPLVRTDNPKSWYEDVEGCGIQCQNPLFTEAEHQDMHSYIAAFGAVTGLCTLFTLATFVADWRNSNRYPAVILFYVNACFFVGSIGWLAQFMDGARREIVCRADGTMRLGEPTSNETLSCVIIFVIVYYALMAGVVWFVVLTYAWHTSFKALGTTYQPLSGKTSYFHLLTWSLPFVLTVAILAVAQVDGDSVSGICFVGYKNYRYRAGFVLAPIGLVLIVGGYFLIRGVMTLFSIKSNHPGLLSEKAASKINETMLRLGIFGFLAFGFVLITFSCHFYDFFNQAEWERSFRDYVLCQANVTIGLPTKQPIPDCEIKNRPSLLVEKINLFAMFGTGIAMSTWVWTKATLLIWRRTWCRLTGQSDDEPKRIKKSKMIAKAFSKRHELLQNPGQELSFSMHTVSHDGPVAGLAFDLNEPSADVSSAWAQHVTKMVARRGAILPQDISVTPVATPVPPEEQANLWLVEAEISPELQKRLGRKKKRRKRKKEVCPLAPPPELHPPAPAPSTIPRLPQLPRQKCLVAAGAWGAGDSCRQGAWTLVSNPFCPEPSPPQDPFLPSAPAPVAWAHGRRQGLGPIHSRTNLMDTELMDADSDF

## C=C1CC[C@H](O)C/C1=C/CO
HT-29 [1]
  GI50: > 100 µM
Vitamin D3 receptor [2]
  Activity: 2
[3]
  Activity: 80.9%
HT-29 [4]
  fold change (FC): 0.9
HT-29 [5]
  fold change (FC): 0.7
[6]
  GI50: > 100 µM
[7]
  fold change (FC): 0.9
[8]
  fold change (FC): 0.6
Vitamin D3 receptor [9]
  Activity: > 100 µM

## CC(C)CCC[C@@H](C)[C@H]1CC[C@H]2[C@@H](O)CCC[C@]12C
HT-29 [1]
  GI50: 66.5 µM
Vitamin D3 receptor [2]
  Activity: 3.6
[3]
  Activity: 46.4%
HT-29 [4]
  fold change (FC): 1.1
HT-29 [5]
  fold change (FC): 1.1
[6]
  GI50: 5.7 µM
[7]
  fold change (FC): 0.7
[8]
  fold change (FC): 0.4
Vitamin D3 receptor [9]
  Activity: > 100 µM

## C=C1CC[C@H](O)C/C1=C\C=C1/CCC[C@]2(C)[C@@H]([C@H](C)CO)CC[C@@H]12
HT-29 [1]
  GI50: > 100 µM
Vitamin D3 receptor [2]
  Activity: 12.5
[3]
  Activity: 66.7%
HT-29 [4]
  fold change (FC): 1.3
HT-29 [5]
  fold change (FC): 3.3
[6]
  GI50: 88.8 µM
[7]
  fold change (FC): 0.8
[8]
  fold change (FC): 0.8
Vitamin D3 receptor [9]
  Activity: > 100 µM

## CC(C)CCC[C@@H](C)[C@H]1CC[C@H]2C(CCC3C[C@@H](O)CCC3C)CCC[C@]12C (some centres not stated)
HT-29 [1]
  GI50: > 100 µM
Vitamin D3 receptor [2]
  Activity: 1.5
[3]
  Activity: 82.1%
HT-29 [4]
  fold change (FC): 1.4
HT-29 [5]
  fold change (FC): 1.4
[6]
  GI50: > 100 µM
[7]
  fold change (FC): 0.8
[8]
  fold change (FC): 0.8
Vitamin D3 receptor [9]
  Activity: > 100 µM

## CC(C)CCC[C@@H](C)[C@H]1CC[C@H]2C(=O)CCC[C@]12C
HT-29 [1]
  GI50: > 100 µM
Vitamin D3 receptor [2]
  Activity: 3
[3]
  Activity: 66.1%
HT-29 [4]
  fold change (FC): 1.1
HT-29 [5]
  fold change (FC): 1
[6]
  GI50: 12.1 µM
[7]
  fold change (FC): 0.9
[8]
  fold change (FC): 0.5
Vitamin D3 receptor [9]
  Activity: > 100 µM

## C=C1CC[C@H](O)C/C1=C\C=C1/CCC[C@]2(C)[C@@H]([C@H](C)CCCC(C)C)CC[C@@H]12
HT-29 [1]
  GI50: > 100 µM
Vitamin D3 receptor [2]
  Activity: 43.5
[3]
  Activity: 69.7%
HT-29 [4]
  fold change (FC): 1.2
HT-29 [5]
  fold change (FC): 27.5
[6]
  GI50: 46 µM
[7]
  fold change (FC): 1.1
[8]
  fold change (FC): 33.8
Vitamin D3 receptor [9]
  Activity: > 100 µM

## C=C1CC[C@H](O)C/C1=C/C=C1\CCC[C@]2(C)[C@@H]([C@H](C)CCCC(C)C)CC[C@@H]12 [CHOLECALCIFEROL]
HT-29 [1]
  GI50: 68.5 µM
Vitamin D3 receptor [2]
  Activity: 8340
U-87 MG
  Ratio: 10000
HT-29 [4]
  fold change (FC): 1.3
HT-29 [5]
  fold change (FC): 14697
[6]
  GI50: 23.2 µM
[7]
  fold change (FC): 0.7
[8]
  fold change (FC): 12.2
Vitamin D3 receptor [9]
  Activity: > 100 µM

## C=C1CC[C@H](O)C/C1=C/C(O)C1(O)CCC[C@]2(C)[C@@H]([C@H](C)CCCC(C)C)CC[C@@H]12 (some centres not stated)
HT-29 [1]
  GI50: > 100 µM
Vitamin D3 receptor [2]
  Activity: 6.7
[3]
  Activity: 144%
HT-29 [4]
  fold change (FC): 0.9
HT-29 [5]
  fold change (FC): 1.2
[6]
  GI50: 25.9 µM
[7]
  fold change (FC): 1.1
[8]
  fold change (FC): 0.5
Vitamin D3 receptor [9]
  Activity: > 100 µM

## C=C1CCC=C/C1=C/C=C1\CCC[C@]2(C)[C@@H]([C@H](C)CCCC(C)C)CC[C@@H]12
HT-29 [1]
  GI50: > 100 µM
Vitamin D3 receptor [2]
  Activity: 3
[3]
  Activity: 79.4%
HT-29 [4]
  fold change (FC): 1.8
HT-29 [5]
  fold change (FC): 1.9
[6]
  GI50: 48.5 µM
[7]
  fold change (FC): 1
[8]
  fold change (FC): 0.9
Vitamin D3 receptor [9]
  Activity: > 100 µM

## C=C1CC[C@H](O)C/C1=C/C=C1\CCC[C@]2(C)[C@@H]([C@H](C)/C=C/[C@H](C)C(C)C)CC[C@@H]12 [ERGOCALCIFEROL]
HT-29 [1]
  GI50: > 100 µM
Vitamin D3 receptor [2]
  Activity: 2410
U-87 MG
  Ratio: 25
[3]
  Activity: 28.1%
HT-29 [4]
  fold change (FC): 1.1
HT-29 [5]
  fold change (FC): 10902
[6]
  GI50: 33.7 µM
[7]
  fold change (FC): 0.9
[8]
  fold change (FC): 49.6
Vitamin D3 receptor [9]
  Activity: > 100 µM

## CC(C)CCC[C@@H](C)[C@H]1CCC2=CCCC[C@@]21C
HT-29 [1]
  GI50: > 100 µM
Vitamin D3 receptor [2]
  Activity: 2.3
[3]
  Activity: 111%
HT-29 [4]
  fold change (FC): 1.1
HT-29 [5]
  fold change (FC): 1.1
[6]
  GI50: > 100 µM
[7]
  fold change (FC): 1
[8]
  fold change (FC): 0.5
Vitamin D3 receptor [9]
  Activity: > 100 µM

## C[C@H](CO)[C@H]1CC[C@H]2[C@@H](O)CCC[C@]12C
HT-29 [1]
  GI50: > 100 µM
Vitamin D3 receptor [2]
  Activity: 4.1
[3]
  Activity: 87.6%
HT-29 [4]
  fold change (FC): 1.2
HT-29 [5]
  fold change (FC): 1
[6]
  GI50: > 100 µM
[7]
  fold change (FC): 1
[8]
  fold change (FC): 0.7
Vitamin D3 receptor [9]
  Activity: > 100 µM

## C=C1CC[C@H](O)C/C1=C/C=C1\CCC[C@]2(C)[C@@H]([C@H](C)CO)CC[C@@H]12
HT-29 [1]
  GI50: > 100 µM
Vitamin D3 receptor [2]
  Activity: 1350
[3]
  Activity: 80%
HT-29 [4]
  fold change (FC): 2.7
HT-29 [5]
  fold change (FC): 69.1
[6]
  GI50: > 100 µM
[7]
  fold change (FC): 1
[8]
  fold change (FC): 4.8
Vitamin D3 receptor [9]
  Activity: > 100 µM

## CC(C)[C@@H](C)/C=C/[C@@H](C)[C@H]1CC[C@H]2[C@@H](O)CCC[C@]12C
HT-29 [1]
  GI50: 49.7 µM
Vitamin D3 receptor [2]
  Activity: 2.3
[3]
  Activity: 32.1%
HT-29 [4]
  fold change (FC): 0.9
HT-29 [5]
  fold change (FC): 0.7
[6]
  GI50: 19 µM
[7]
  fold change (FC): 0.8
[8]
  fold change (FC): 0.3
Vitamin D3 receptor [9]
  Activity: > 100 µM
